Values after ≈ are worked out from the molar mass of the structure shown.
Experiments:
MCF7 = assay: Antiproliferative activity against human MCF7 cells after 72 hrs by MTT assay; assay type: functional, cell-based; conditions: MCF7, 72 h
Method in brief: (§1)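 Monolayer lines grown in DMEM with 10% FBS, 2 mM L-glutamine, penicillin/streptomycin, 37 °C, 5% CO2. Seeded at 3000–6000 cells/well by doubling time, then compound added as five 10-fold dilutions (1 × 10^-8 to 1 × 10^-4 M), DMSO ≤0.1%, for 72 h. MTT read-out converted to percentage growth versus untreated wells. IC50 from linear regression. Quadruplicate points, three experiments.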

[1] = Cytostatic activity against mouse L1210/0 after 48 hrs by cell counting; assay type: functional; conditions: L1210/0, 48 h
Method in brief: (§2)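 Suspension leukaemia cells in RPMI-1640 with 10% FBS, 2 mM L-glutamine, 0.075% NaHCO3. Seeded at 5–7.5 × 10^4 cells/well with compound and grown at 37 °C for 48 h (L1210) or 72 h (CEM). Cells counted by Coulter counter. IC50 is the concentration that reduces viable cell number by 50%.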

WI-38 = assay: Antiproliferative activity against human WI38 cells after 72 hrs by MTT assay; assay type: cell-based; conditions: WI-38, 72 h; method in brief: as §1
[2] = Selectivity index, ratio of CC50 for human HuH5.2 cells to EC50 for HCV genotype 1b
MIA PaCa-2 = assay: Antiproliferative activity against human MIAPaCa2 cells after 72 hrs by MTT assay; assay type: functional, cell-based; conditions: MIA PaCa-2, 72 h; method in brief: as §1
HepG2 = assay: Antiproliferative activity against human HepG2 cells after 72 hrs by MTT assay; assay type: functional, cell-based; conditions: HepG2, 72 h; method in brief: as §1
[3] = Cytotoxicity against human HuH5.2 cells after 72 hrs by MTS assay; assay type: cell-based, Huh-5-2
Method in brief: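 Replicon-bearing Huh 5.2 cells treated in parallel with the antiviral plates using a four-step 1-to-5 dilution series for 72 h. Medium replaced with 5% MTS in phenol red-free medium for 1.5 h, absorbance read at 498 nm, and converted to percent of untreated controls. CC50 is the concentration that reduces metabolic activity by 50%, taken from the dose-response curve.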

CCRF-CEM [4] = assay: Cytostatic activity against human CEM/0 after 72 hrs by cell counting; assay type: functional; method in brief: as §2
HeLa = assay: Antiproliferative activity against human HeLa cells after 72 hrs by MTT assay; assay type: functional, cell-based; method in brief: as §1
CCRF-CEM [5] = assay: Ratio of ribavirin IC50 to compound IC50 for IMPDH in human CEM cells; assay type: cell-based
Hepatitis C virus = assay: Antiviral activity against HCV genotype 1b infected in HuH 5.2 cells expressing 1389luc-ubi-neo/NS3-3' assessed as inhibition of viral replication after 72 hrs by luciferase reporter gene assay; assay type: functional, organism-based, Hepacivirus hominis; conditions: Huh-5-2, 72 h
Method in brief: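 Huh 5.2 cells carrying the genotype 1b I389luc-ubi-neo/NS3-3'/5.1 replicon, seeded at 6500 cells/well in medium without Geneticin and left overnight. Four-step 1-to-5 compound dilutions, 72 h at 37 °C. Cells washed and lysed, then luciferase luminescence read and expressed as percent of untreated controls. EC50 and EC90 from the dose-response curve.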

L1210 [6] = assay: Ratio of ribavirin IC50 to compound IC50 for IMPDH in mouse L1210 cells; assay type: cell-based
SW-620 = assay: Antiproliferative activity against human SW620 cells after 72 hrs by MTT assay; assay type: functional, cell-based; conditions: SW-620, 72 h; method in brief: as §1
CCRF-CEM [7] = assay: (§3) Inhibition of IMPDH in human CEM cells assessed as […] after 20 to 60 mins; assay type: cell-based
Method in brief: (§4)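 Intact L1210 or CEM cells given [2,8-3H]hypoxanthine, which the cells convert to labelled IMP. IMPDH activity measured as 3H release, sampled at 20, 40 and 60 min with or without compound at varying concentrations. After centrifugation at 1100×g for 10 min, supernatant radioactivity counted. Free 3H before cell incubation was below 10% of added label.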

[8] = as §3; assay type: cell-based; conditions: CCRF-CEM; method in brief: as §4
L1210 [9] = assay: (§5) Inhibition of IMPDH in mouse L1210 cells assessed as […] after 20 to 60 mins; assay type: cell-based; method in brief: as §4
[10] = as §5; assay type: cell-based; method in brief: as §4

For `COC(=O)c1ncn(CC=C2OC(=O)C(OCc3ccccc3)=C2OCc2ccccc2)c1C(=O)OC` (mixture of isomers), the IC50 (MCF7) was 52 µM, the IC50 [1] was 32 µM and the IC50 (WI-38) was over 100 µM. The “Ratio CC50/EC50” value [2] was 5.3, the IC50 (MIA PaCa-2) was 33 µM and the IC50 (HepG2) was 55 µM. It also gave a CC50 at 72 h [3] of 70.5 mg/L, an IC50 (CCRF-CEM [4]) of 10 µM and an IC50 (HeLa) of 34 µM. It also gave a Ratio IC50 (CCRF-CEM [5]) of 50, an EC50 (Hepatitis C virus) of 13.3 mg/L and an EC90 (Hepatitis C virus) of 22.7 mg/L. For the same compound, the Ratio IC50 (L1210 [6]) was 50 and the IC50 (SW-620) was 49 µM.

`COC(=O)c1ncn(C[C@H](O)[C@H]2OC(=O)C(OCc3ccccc3)=C2OCc2ccccc2)n1` gave an IC50 (MCF7) of over 100 µM, an IC50 [1] of over 100 µM and an IC50 (WI-38) of over 100 µM. It also gave an IC50 (MIA PaCa-2) of over 100 µM, an IC50 (HepG2) of over 100 µM and a CC50 at 72 h [3] of over 100 mg/L. The IC50 (CCRF-CEM [4]) was over 100 µM, the IC50 (HeLa) was over 100 µM and the EC50 (Hepatitis C virus) was 62.1 mg/L (≈ 133 µM). For the same compound, the IC50 (SW-620) was over 100 µM.

Compound `COC(=O)c1ncn(CC=C2OC(=O)C(OCc3ccccc3)=C2OCc2ccccc2)n1` (mixture of isomers) has an IC50 (MCF7) of 54 µM, an IC50 [1] of 103 µM and an IC50 (WI-38) of over 100 µM. It also gave an IC50 (MIA PaCa-2) of 80 µM, an IC50 (HepG2) of 70 µM and a CC50 at 72 h [3] of over 100 mg/L. It also gave an IC50 (CCRF-CEM [4]) of 44 µM, an IC50 (HeLa) of 97 µM and a Ratio IC50 (CCRF-CEM [5]) of 50. For the same compound, the EC50 (Hepatitis C virus) was 78.5 mg/L, the EC90 (Hepatitis C virus) was over 100 mg/L and the Ratio IC50 (L1210 [6]) was 50. It also gave an IC50 (SW-620) of over 100 µM.

Work on `NC(=O)c1ncn(CCC2(O)NC(=O)C(OCc3ccccc3)=C2OCc2ccccc2)c1C(N)=O` (stereo unspecified) yielded an IC50 (MCF7) of over 100 µM, an IC50 [1] of 198 µM and an IC50 (WI-38) of 98 µM. The IC50 (MIA PaCa-2) was over 100 µM, the IC50 (HepG2) was over 100 µM and the CC50 at 72 h [3] was over 100 mg/L. It also gave an IC50 (CCRF-CEM [4]) of 154 µM, an IC50 (HeLa) of over 100 µM and a Ratio IC50 (CCRF-CEM [5]) of 50. It also gave an EC50 (Hepatitis C virus) of over 100 mg/L, an EC90 (Hepatitis C virus) of over 100 mg/L and a Ratio IC50 (L1210 [6]) of 50. For the same compound, the IC50 (SW-620) was over 100 µM.

`O=c1[nH]cc(F)c(=O)[nH]1` [FLUOROURACIL] showed an IC50 (MCF7) of 66.9 µM, an IC50 (WI-38) of 24.7 µM and an IC50 (MIA PaCa-2) of 11.7 µM. For the same compound, the IC50 (HepG2) was 56.2 µM, the IC50 (HeLa) was 14.9 µM and the IC50 (SW-620) was 6.68 µM.

With `N#Cc1ncn(C/C=C2\OC(=O)C(OCc3ccccc3)=C2OCc2ccccc2)c1C#N` (mixture of isomers) the IC50 (MCF7) was 63 µM, the IC50 [1] was 21 µM and the IC50 (WI-38) was 73 µM. For the same compound, the IC50 (MIA PaCa-2) was 36 µM, the IC50 (HepG2) was 92 µM and the CC50 at 72 h [3] was over 100 mg/L. It also gave an IC50 (CCRF-CEM [4]) of 7.3 µM, an IC50 (HeLa) of 59 µM and an EC50 (Hepatitis C virus) of over 100 mg/L. The EC90 (Hepatitis C virus) was over 100 mg/L and the IC50 (SW-620) was 73 µM.

Work on `COc1cccc2c1C(=O)c1c(O)c3c(c(O)c1C2=O)C[C@@](O)(C(=O)CO)C[C@@H]3O[C@H]1C[C@H](N)[C@H](O)[C@H](C)O1` [DOXORUBICIN] yielded an IC50 [1] of 1.3 µM, an IC50 (WI-38) of 0.04 µM and an IC50 (MIA PaCa-2) of 0.03 µM. The IC50 (HepG2) was 0.05 µM, the IC50 (CCRF-CEM [4]) was 0.39 µM and the IC50 (SW-620) was 0.04 µM.

With `NC(=O)c1ncn([C@@H]2O[C@H](CO)[C@@H](O)[C@H]2O)n1` [RIBAVIRIN] the inhibition (CCRF-CEM [7]) was “Dose-dependent effect”, the IC50 [8] was 1 µM and the IC50 [1] was 22 µM. The inhibition (L1210 [9]) was “Dose-dependent effect”, the IC50 [10] was 1 µM and the IC50 (CCRF-CEM [4]) was 63 µM.

With `NC(=O)c1ncn(CCC2(O)NC(=O)C(OCc3ccccc3)=C2OCc2ccccc2)n1` (stereo unspecified) the IC50 (MCF7) was 61 µM, the IC50 [1] was at least 500 µM and the IC50 (WI-38) was over 100 µM. For the same compound, the IC50 (MIA PaCa-2) was over 100 µM, the IC50 (HepG2) was 66 µM and the CC50 at 72 h [3] was over 100 mg/L. The IC50 (CCRF-CEM [4]) was 445 µM, the IC50 (HeLa) was over 100 µM and the EC50 (Hepatitis C virus) was over 100 mg/L. The EC90 (Hepatitis C virus) was over 100 mg/L and the IC50 (SW-620) was over 100 µM.

With `COC(=O)c1ncn(CCC2(O)NC(=O)C(OCc3ccccc3)=C2OCc2ccccc2)c1C(=O)OC` (stereo unspecified) the IC50 (MCF7) was over 100 µM, the IC50 [1] was 46 µM and the IC50 (WI-38) was 52 µM. For the same compound, the IC50 (MIA PaCa-2) was 47 µM, the IC50 (HepG2) was over 100 µM and the CC50 at 72 h [3] was over 100 mg/L. For the same compound, the IC50 (CCRF-CEM [4]) was 35 µM, the IC50 (HeLa) was 81 µM and the EC50 (Hepatitis C virus) was 36.6 mg/L (≈ 70.2 µM). The EC90 (Hepatitis C virus) was 81.3 mg/L (≈ 156 µM) and the IC50 (SW-620) was over 100 µM.

In the case of `COC(=O)c1ncn(CC=C2OC(=O)C(O)=C2O)n1` (mixture of isomers), the IC50 (MCF7) is reported as over 100 µM, the IC50 [1] is reported as 370 µM and the IC50 (WI-38) is reported as over 100 µM. The IC50 (MIA PaCa-2) was over 100 µM, the IC50 (HepG2) was over 100 µM and the CC50 at 72 h [3] was over 100 mg/L. For the same compound, the IC50 (CCRF-CEM [4]) was over 500 µM, the IC50 (HeLa) was over 100 µM and the EC50 (Hepatitis C virus) was 61.3 mg/L. It also gave an IC50 (SW-620) of over 100 µM.

From ChEMBL document CHEMBL2034826, “Novel 1,2,4-triazole and imidazole derivatives of L-ascorbic and imino-ascorbic acid: synthesis, anti-HCV and antitumor activity evaluations” (Bioorg Med Chem, 2012)
